# Test results as given in PMC6177216 (Journal of controlled release : official journal of the …, 2018).
# Like-named read-outs stand apart in the source and are kept apart here.
# Key:
# [1] = tested on: MCF-7 human breast cancer cells; experiment: MTT cytotoxicity assay in MCF-7 cells; assay type: cell-based; conditions: for inhibition of cell proliferation (in words): MTT
# In short: (§1)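 Cells seeded at 5×10³ (MCF-7) or 3×10³ (PC-3) per well and grown 24 h in DMEM with 10% FBS and 1% streptomycin/penicillin. They were then exposed for 48 h to various concentrations of test compound alone or combined with another anticancer agent. Viability was read by MTT. IC50 came from fitting an inhibitory normalised dose-response model with variable slope.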
# [2] = tested on: 4T1.2 mouse breast cancer cells; experiment: MTT cytotoxicity assay in 4T1.2 cells; assay type: cell-based
# [3] = tested on: PC-3 human prostate cancer cells; experiment: MTT cytotoxicity assay in PC-3 cells; assay type: cell-based
# In short: as §1
# GCS mRNA [4] = experiment: GCS mRNA expression by real-time PCR in MCF-7 cells; assay type: cell-based, human; conditions: 48 h; for effect on GCS mRNA expression: various concentrations
# GCS mRNA [5] = experiment: GCS mRNA expression by real-time PCR in 4T1.2 cells; assay type: cell-based, mouse; conditions: 48 h; for effect on GCS mRNA expression: various concentrations
# ceramides in MCF-7 cells = experiment: Ceramide levels by LC/MS in MCF-7 cells; assay type: cell-based, human; conditions: PPMP 1.7 μM and/or DOX 100 nM, 48 h
# In short: (§2)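 Cells seeded at 2×10⁴ (4T1.2) or 6×10⁴ (MCF-7) per well in DMEM with 10% FBS and 1% penicillin-streptomycin for 24 h. Medium was then replaced with 2% FBS medium containing test compound, free or micellar. After 48 h, cells were washed with ice-cold D-PBS and lysed in 0.2% SDS, with an aliquot kept for protein assay. Lipids were resuspended in ACN/IPA/H₂O (1:1:1) and analysed by HPLC-ESI-MS/MS. Peak areas were quantified against C6-ceramide internal standard and normalised to protein.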
# ceramides in 4T1.2 cells = experiment: Ceramide levels by LC/MS in 4T1.2 cells; assay type: cell-based, mouse; conditions: PPMP 1.7 μM and/or DOX 100 nM, 48 h
# In short: as §2
# [6] = In vitro DOX release by dialysis in DPBS; assay type: physicochemical; conditions: DOX 0.5 mg/mL
# In short: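 Dialysis release was run alongside free drug and drug loaded in a pharmacologically inert copolymer micelle as comparators. Cumulative release was followed from 0 to 72 h in triplicate.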
# [7] = Plasma pharmacokinetics of DOX; assay type: in vivo, tumor-free female CD1 mice; conditions: DOX in plasma; i.v. 5 mg/kg DOX; CD1 mice
smiles,measurement,setting,value
CCCCCCCCCCCCC/C=C/[C@@H](O)[C@H](CO)NC(=O)CCCCC [C6-ceramide],IC50,"[1]; read-out: D502, IC50 of drug 2 in single treatment, MCF-7, 48 h",6.2 ± 0.2 µM
same,IC50,"[2]; read-out: D502, IC50 of drug 2 in single treatment, 4T1.2, 48 h",2.8 ± 0.2 µM
same,IC50,"[3]; read-out: D502, IC50 of drug 2 in single treatment, PC-3, 48 h",1.6 ± 0.1 µM
same,increase of GCS mRNA expression level,GCS mRNA [4]; C6-ceramide 2 μM,6.5 fold
same,effect on GCS mRNA expression,GCS mRNA [4],significant increases
same,effect on GCS mRNA expression,GCS mRNA [5],similarly observed
"COc1cccc2c1C(=O)c1c(O)c3c(c(O)c1C2=O)C[C@@](O)(C(=O)CO)C[C@@H]3O[C@H]1C[C@H](N)[C@H](O)[C@H](C)O1 [DOX, Doxorubicin]",inhibition of cell proliferation (in words),"[1]; MCF-7, 48 h",concentration-dependent inhibition
same,increase of GCS mRNA expression level,GCS mRNA [4]; DOX 200 nM,4.2 fold
same,effect on GCS mRNA expression,GCS mRNA [4],significant increases
same,effect on GCS mRNA expression,GCS mRNA [5],similarly observed
same,effect on amount of C16 ceramide,ceramides in MCF-7 cells,significantly induced
same,effect on amount of C16 ceramide,ceramides in 4T1.2 cells,significantly induced
same,DOX released,[6]; in 2 h,Forty eight
same,DOX released,[6]; within 12 h,around 83%
same,AUC0−∞,[7],9200 ng·h/mL
same,CL,[7],10.87 µL/h
same,Cmax,[7],4410 µg/mL
same,T1/2,[7],3.35 h
same,Vd,[7],52.49 µL
"CCCCCCCCCCCCCCCC(=O)NC(CN1CCOCC1)C(O)c1ccccc1 (centres unmarked) [PPMP, 1-phenyl-2-palmitoylamino-3-morpholino-1-propanol]",IC50,"[1]; Homo sapiens, MCF7, 48 h, read-out: D501, IC50 of PPMP in single treatment",5.7 ± 0.4 µM
same,inhibition of cell proliferation (in words),"[1]; MCF-7, 48 h",concentration-dependent inhibition
same,cytotoxicity / inhibition of proliferation (in words),"[2]; 4T1.2, 48 h, MTT",inhibited the proliferation
same,IC50,"[2]; Mus musculus, 4T1.2, 48 h, read-out: D501, IC50 of PPMP in single treatment",2.2 ± 0.1 µM
same,IC50,"[3]; Homo sapiens, PC-3, 48 h, read-out: D501, IC50 of PPMP in single treatment",3.4 ± 0.1 µM
same,effect on DOX-induced upregulation of GCS mRNA expression,"GCS mRNA [4]; PPMP 1.7 μM, DOX 100 nM",effective in inhibiting
same,effect on basal level of GCS mRNA,GCS mRNA [4]; PPMP concentration 1.7 μM,significant decreases
same,effect on DOX-induced upregulation of GCS mRNA expression,"GCS mRNA [5]; PPMP 1.7 μM, DOX 100 nM",effective in inhibiting
same,effect on basal level of GCS mRNA,GCS mRNA [5]; PPMP concentration 1.7 μM,significant decreases
same,effect on amount of C16 ceramide,ceramides in MCF-7 cells,modest increase
same,effect on amount of C16 ceramide,ceramides in 4T1.2 cells,modest increase
"CC(=O)O[C@H]1C(=O)[C@@]2(C)[C@H]([C@H](OC(=O)c3ccccc3)[C@]3(O)C[C@H](OC(=O)[C@H](O)[C@@H](NC(=O)c4ccccc4)c4ccccc4)C(C)=C1C3(C)C)[C@]1(OC(C)=O)CO[C@@H]1C[C@@H]2O [PTX, paclitaxel]",IC50,"[1]; Homo sapiens, MCF7, 48 h, read-out: D502, IC50 of drug 2 in single treatment",7.14 ± 1.87 µg/mL
same,IC50,"[2]; Mus musculus, 4T1.2, 48 h, read-out: D502, IC50 of drug 2 in single treatment",0.108 ± 0.0181 µg/mL
same,IC50,"[3]; Homo sapiens, PC-3, 48 h, read-out: D502, IC50 of drug 2 in single treatment",0.0043 ± 0.0002 µg/mL
same,effect on GCS mRNA expression,GCS mRNA [4],significant induction
same,effect on GCS mRNA expression,GCS mRNA [5],not in 4T1.2 cells
